This is an account of results in the M2OR odorant receptor database.

The experiment concerns the target T1, UniProt E9PVX1.
T1 sequence (whole entry): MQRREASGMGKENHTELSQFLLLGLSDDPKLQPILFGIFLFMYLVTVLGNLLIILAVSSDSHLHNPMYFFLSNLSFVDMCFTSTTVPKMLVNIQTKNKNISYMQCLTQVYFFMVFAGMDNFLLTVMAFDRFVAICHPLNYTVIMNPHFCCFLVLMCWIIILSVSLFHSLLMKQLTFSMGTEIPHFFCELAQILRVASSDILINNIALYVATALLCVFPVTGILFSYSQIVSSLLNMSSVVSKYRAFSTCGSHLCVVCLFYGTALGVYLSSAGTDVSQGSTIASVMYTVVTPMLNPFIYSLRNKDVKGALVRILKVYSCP
The settings on record: stereoisomer not certain. Summed up: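 Each entry records the cell line, G-protein, co-transfected protein and tags used. Methods varied with the source, often transient luciferase assays in mammalian cell lines. A receptor–molecule pair is called responsive (active) if the original authors judged its signal statistically different from baseline and non-responsive (inactive) otherwise.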
As to `C=C(CC)CCCC(C)(C)O`, the “odorant receptor agonist call” value is “inactive”. For the molecule `C=CC(C)=CCC=C(C)CCC=C(C)C`, the “odorant receptor agonist call” value is “inactive”.

For the molecule `CC(=O)C=CC1=C(C)CCCC1(C)C`, the “odorant receptor agonist call” value was “inactive”. For the molecule `O=C(OCc1ccccc1)c1ccccc1O`, the “odorant receptor agonist call” value was “inactive”. `CCc1ccccc1O`: the “odorant receptor agonist call” value was “inactive”. Regarding `CC(C)=C1CCC(C)CC1=O` (stereo not drawn), the “odorant receptor agonist call” value was “inactive”. The result for `CC=CC(=O)C1=C(C)CCCC1(C)C` reads “inactive”; that for `CNc1ccccc1C(=O)OC`, “inactive”. In the case of `C=CC(=C)CCC=C(C)C`, the “odorant receptor agonist call” value is “inactive”. Take `CCCCCC(C=O)=Cc1ccccc1`: the “odorant receptor agonist call” value was “inactive”. On to `OCC=Cc1ccccc1`, for which the “odorant receptor agonist call” value is “inactive”. To `CC(C)CS` belongs “inactive”. As for `C1CCOC1`, the “odorant receptor agonist call” value was “inactive”. As for `Cc1ccc(OC(=O)C(C)C)cc1`, the “odorant receptor agonist call” value was “inactive”. On to `OCCc1ccccc1`, for which the “odorant receptor agonist call” value is “inactive”. Regarding `CC(=O)OCc1ccc2c(c1)OCO2`, the “odorant receptor agonist call” value is “inactive”. The result for `C=CC(=O)CCCCC` reads “inactive”. As to `CCCCCCC=CC=O`, the “odorant receptor agonist call” value is “inactive”.

For `O=C([O-])CCCCCCC(=O)[O-].[H+].[H+]`, the “odorant receptor agonist call” value is “inactive”. As for `CCN(CC)CC`, the “odorant receptor agonist call” value was “inactive”.

Regarding `COC(OC)c1ccccc1`, the “odorant receptor agonist call” value was “inactive”. The result for `CC(CC=O)CCCC(C)(C)O` (stereo not drawn) reads “inactive”; that for `CCCCCC(C)O` (stereo not drawn), “inactive”; that for `CC=Cc1ccc(OC)cc1`, “inactive”. The result for `CCCO` reads “inactive”.

As to `CCCCCOC(=O)CC`, the “odorant receptor agonist call” value is “inactive”.

Take `CC(C)=CCCC(C)=CCOC(=O)C(C)C`: the “odorant receptor agonist call” value was “inactive”. To `CCCCCCC(=O)OCCCC` belongs “inactive”; to `CC(C)CCN`, “inactive”; to `c1ccc2ncccc2c1`, “inactive”.

Consider `C=C(C)C1CCC(C)C(O)C1` (stereo not drawn), for which the “odorant receptor agonist call” value is “inactive”. As for `CC1CCC(C(C)C)C(=O)C1` (stereo not drawn), the “odorant receptor agonist call” value is “inactive”. In the case of `CCCCCCCCCC=CC=O`, the “odorant receptor agonist call” value was “inactive”.
